Test results reported in ChEMBL document CHEMBL1127494, “New hexahydroxybiphenyl derivatives as inhibitors of protein kinase C” (J Med Chem, 1994).
Where “and” joins values, the source holds several entries; their conditions need not be identical. Equal values may be shown once.

Tests used:
Protein kinase C (PKC) [1] = experiment: Inhibitory activity against protein kinase C of rat brain
How it was run: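 PKC purified from rat brain. The read-out was 32P transfer from 30 μM [γ-32P]ATP to histone IIIS (200 μg/mL) in 20 mM Hepes pH 7.5 with phosphatidylserine, 10 mM MgCl2, 100 μM CaCl2 and 47.5 μM EGTA, run 10 min at 30 °C. Reactions were TCA-precipitated, filtered and scintillation-counted. Lipid-independent activity was subtracted, and test levels were 4, 43 and 218 μM.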

Protein kinase C (PKC) [2] = experiment: Displacement of [3H]PDBU from protein kinase C; type: protein assay, Rattus norvegicus
[3] = Inhibition of c-AMP dependent kinase (PKA) catalytic subunit; set-up: species or system Bos taurus
[4] = biological target: Protein kinase C delta type (Homo sapiens, UniProt Q05655); experiment: Inhibition of protein kinase C delta
How it was run: (§1)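 Recombinant human enzyme expressed by baculovirus in SF9 cells, then partially purified by homogenizing the pellet in Tris pH 8 detergent buffer, spinning, and running a DEAE column with a 0–500 mM NaCl gradient, with the peak pooled. The reaction was [γ-32P]ATP (30 μM) incorporation into histone IIIS (200 μg/mL) with phosphatidylserine, Ca2+/EGTA and Mg2+ in Hepes pH 7.5, run 10 min at 30 °C. It was stopped with TCA and counted on filters. No-lipid background was subtracted, and compounds were tested at 4, 43 and 218 μM.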

[5] = biological target: Protein kinase C alpha type (Homo sapiens, UniProt P17252); experiment: Inhibition of protein kinase C alpha
[6] = biological target: Protein kinase C gamma type (Homo sapiens, UniProt P05129); experiment: Inhibition of protein kinase C gamma; how it was run: as §1

Chain of Protein kinase C delta type (Q05655 whole entry): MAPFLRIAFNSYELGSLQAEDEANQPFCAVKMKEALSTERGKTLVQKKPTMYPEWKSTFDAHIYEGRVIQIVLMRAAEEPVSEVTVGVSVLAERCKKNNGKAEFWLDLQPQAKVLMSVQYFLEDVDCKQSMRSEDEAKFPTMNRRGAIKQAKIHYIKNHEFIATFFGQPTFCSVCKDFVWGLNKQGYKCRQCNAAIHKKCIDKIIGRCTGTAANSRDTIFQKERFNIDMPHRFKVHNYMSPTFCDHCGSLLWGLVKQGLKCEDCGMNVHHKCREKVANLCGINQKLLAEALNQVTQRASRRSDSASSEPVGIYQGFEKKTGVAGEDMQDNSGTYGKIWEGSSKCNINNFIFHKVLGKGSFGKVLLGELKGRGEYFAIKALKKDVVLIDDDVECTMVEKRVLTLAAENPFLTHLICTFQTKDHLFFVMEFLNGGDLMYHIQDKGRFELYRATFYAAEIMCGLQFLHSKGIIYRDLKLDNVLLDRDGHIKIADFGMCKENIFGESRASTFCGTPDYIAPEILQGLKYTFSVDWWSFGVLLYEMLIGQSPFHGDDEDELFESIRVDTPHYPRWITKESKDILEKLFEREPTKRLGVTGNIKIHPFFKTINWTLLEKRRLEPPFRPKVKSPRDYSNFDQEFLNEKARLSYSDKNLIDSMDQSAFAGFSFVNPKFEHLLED

Row | SMILES | IC50 (Protein kinase C (PKC) [1]) | IC50 (Protein kinase C (PKC) [2]) | IC50 [3] | other results
1 | c1ccc(COc2cc3c(c(OCc4ccccc4)c2OCc2ccccc2)-c2c(cc(OCc4ccccc4)c(OCc4ccccc4)c2OCc2ccccc2)C[N+]2(C3)Cc3cc(OCc4ccccc4)c(OCc4ccccc4)c(OCc4ccccc4)c3-c3c(cc(OCc4ccccc4)c(OCc4ccccc4)c3OCc3ccccc3)C2)cc1 | 131 µM | – | – | –
2 | O=C(O[C@@H]1O[C@@H]2COC(=O)c3cc(O)c(O)c(O)c3-c3c(cc(O)c(O)c3O)C(=O)O[C@H]([C@H]1OC(=O)c1cc(O)c(O)c(O)c1)[C@@H]2OC(=O)c1cc(O)c(O)c(O)c1)c1cc(O)c(O)c(O)c1 [PUNICAFOLIN] | 4 µM | < 50 µM | > 218 µM | –
3 | BrCc1cc(OCc2ccccc2)c(OCc2ccccc2)c(OCc2ccccc2)c1-c1c(CBr)cc(OCc2ccccc2)c(OCc2ccccc2)c1OCc1ccccc1 | 103 µM | – | – | –
4 | CCCCCCCCCCCCC/C=C/[C@@H](O)[C@@H](N)CO [SPHINGOSINE] | 40 µM | 23 µM | – | –
5 | COC(=O)c1cc(OCc2ccccc2)c(OCc2ccccc2)c(OC)c1-c1c(C(=O)OC)cc(OCc2ccccc2)c(OCc2ccccc2)c1OC | 97 µM | – | – | –
6 | OCc1cc(OCc2ccccc2)c(OCc2ccccc2)c(OCc2ccccc2)c1-c1c(CO)cc(OCc2ccccc2)c(OCc2ccccc2)c1OCc1ccccc1 | 70 µM and 55 µM and 88 µM | > 272 µM | 21 µM | –
7 | O=C(O[C@@H]1O[C@@H]2COC(=O)c3cc(O)c(O)c(O)c3-c3c(cc(O)c(O)c3O)C(=O)O[C@H]([C@H]1O)[C@@H]2O)c1cc(O)c(O)c(O)c1 [CORILAGIN] | 20 µM | – | – | –
8 | O=C1OCC2O[C@@H](O)C3OC(=O)c4cc(O)c(O)c(O)c4-c4c(cc(O)c(O)c4O)C(=O)OC3C2OC(=O)c2cc(O)c(O)c(O)c2-c2c1cc(O)c(O)c2O (stereo not given in full) | 4 µM | < 50 µM | > 218 µM | –
9 | COc1c(OCc2ccccc2)c(OCc2ccccc2)cc(C=O)c1-c1c(C=O)cc(OCc2ccccc2)c(OCc2ccccc2)c1OC | > 218 µM | – | – | –
10 | Oc1cc2c(c(O)c1O)-c1c(cc(O)c(O)c1O)COC2 | 32 µM and 28 µM and 43 µM | 54 µM | 31 µM and 29 µM and > 218 µM | IC50 [4]: 42 µM and 44 µM; IC50 [5]: 37 µM; IC50 [6]: 34 µM and 30 µM
11 | OCc1cc(OCc2ccccc2)c(OCc2ccccc2)c(O)c1-c1c(CO)cc(OCc2ccccc2)c(OCc2ccccc2)c1O | > 218 µM | – | – | –
12 | COCc1cc(O)c(O)c(O)c1-c1c(COC)cc(O)c(O)c1O | 98 µM | – | > 218 µM | IC50 [5]: 43 µM; IC50 [6]: 50 µM
13 | O=C(O[C@@H]1OC2COC(=O)c3cc(O)c(O)c(O)c3-c3c(cc(O)c(O)c3O)C(=O)OC2C2OC(=O)c3cc(O)c(O)c(O)c3-c3c(cc(O)c(O)c3O)C(=O)OC21)c1cc(O)c(O)c(O)c1 (stereo not given in full) | 3 µM | < 50 µM | > 218 µM | –
14 | COC(=O)c1cc(O)c(O)c(O)c1-c1c(C(=O)OC)cc(O)c(O)c1O | > 218 µM | – | – | –
15 | COc1c(OCc2ccccc2)c(OCc2ccccc2)cc2c1-c1c(cc(OCc3ccccc3)c(OCc3ccccc3)c1OC)C[N+]1(C2)Cc2cc(OCc3ccccc3)c(OCc3ccccc3)c(OC)c2-c2c(cc(OCc3ccccc3)c(OCc3ccccc3)c2OC)C1 | 87 µM | > 272 µM | 15 µM | –
16 | c1ccc(COc2cc3c(c(OCc4ccccc4)c2OCc2ccccc2)-c2c(cc(OCc4ccccc4)c(OCc4ccccc4)c2OCc2ccccc2)COC3)cc1 | 180 µM | – | – | –
17 | CCOC(=O)c1cc(O)c(O)c(O)c1-c1c(C(=O)OCC)cc(O)c(O)c1O | > 218 µM | – | – | –
18 | O=Cc1cc(OCc2ccccc2)c(OCc2ccccc2)c(OCc2ccccc2)c1-c1c(C=O)cc(OCc2ccccc2)c(OCc2ccccc2)c1OCc1ccccc1 | 131 µM | – | – | –
19 | CCOC(=O)c1cc(OCc2ccccc2)c(OCc2ccccc2)c(OCc2ccccc2)c1-c1c(C(=O)OCC)cc(OCc2ccccc2)c(OCc2ccccc2)c1OCc1ccccc1 | 50 µM and 96 µM and 75 µM | > 272 µM | 19 µM | –
20 | CCOC(=O)c1cc(OCc2ccccc2)c(OCc2ccccc2)c(OC)c1-c1c(C(=O)OCC)cc(OCc2ccccc2)c(OCc2ccccc2)c1OC | 94 µM | – | – | –
21 | COC(=O)c1cc(OCc2ccccc2)c(OCc2ccccc2)c(OCc2ccccc2)c1-c1c(C(=O)OC)cc(OCc2ccccc2)c(OCc2ccccc2)c1OCc1ccccc1 | 180 µM and 131 µM and > 218 µM | – | – | –
22 | COc1cc2c(c(OC)c1OC)-c1c(cc(OC)c(OC)c1OC)COC2 | > 218 µM | – | – | –
23 | COc1c(OCc2ccccc2)c(OCc2ccccc2)cc(CBr)c1-c1c(CBr)cc(OCc2ccccc2)c(OCc2ccccc2)c1OC | > 218 µM | – | – | –
24 | COc1c(OCc2ccccc2)c(OCc2ccccc2)cc(CO)c1-c1c(CO)cc(OCc2ccccc2)c(OCc2ccccc2)c1OC | > 218 µM | – | – | –
